Results from different studies.
Protocols differ between the studies behind these lines.
Target: Discoidin domain-containing receptor 2 (DDR2, Homo sapiens, UniProt Q16832)

O=C1NC(=O)c2cc(Nc3ccc(F)cc3)c(Nc3ccc(F)cc3)cc21  remaining signal (cell-free assay; 0.5 µM): 99.6%
O=C(Nc1cnn(-c2csc(C(=O)NC3COC3)c2)c1)Nc1c(F)cccc1Cl  remaining activity (enzyme activity, inhibitor; 5 µM): 96.6%
Cc1ccc(Nc2nccc(N(C)c3ccc4c(C)n(C)nc4c3)n2)cc1S(N)(=O)=O  remaining signal (cell-free assay; 0.5 µM): 36.2%
Nc1ncnc2occ(-c3ccc(NC(=O)Nc4cc(C(F)(F)F)ccc4F)cc3)c12  remaining signal (cell-free assay; 20 µM): 1.4%
Cc1cc(NC(=O)c2cccc(S(F)(F)(F)(F)F)c2)cc(-n2ccn3nc(-c4cccnc4)cc23)c1  remaining binding (cell-free assay, competition with immobilised ligand; 1 µM): 18.2%
N#CCCc1ccc2c(c1)-c1[nH]c3ccc([N+](=O)[O-])cc3c1CC(=O)N2  remaining signal (cell-free assay; 0.5 µM): 105%
Cc1ccc(C(=O)Nc2ccc(CN3CCN(C)CC3)c(C(F)(F)F)c2)cc1C#Cc1cnc2cccnn12  remaining signal (cell-free assay; 23.5 nM): 0.3%
COc1cc(Nc2cnc(C#N)c(O[C@H](C)CN(C)C)n2)ncc1-c1cnn(C)c1  remaining activity (enzyme activity, inhibitor, radiometric; 1 µM): 95%
CS(=O)(=O)c1cc(C2(NC(=O)c3cncc4c3cnn4-c3ccc(F)cc3)CC2)ccn1  remaining binding (cell-free assay, competition with immobilised ligand; 1 µM): 100%
C=CC(=O)Nc1cc(Nc2nccc(Nc3cc(Cl)c(F)cc3C(C)(C)O)n2)c(OC)cc1N1CC[C@@H](N(C)C)C1  inhibition (enzyme activity, inhibitor; 1 µM): 1%
O=C(Nc1ccc(Oc2ccc(F)cc2)cc1)N1CCc2ncccc2[C@H]1c1ccc(F)cc1  remaining binding (cell-free assay, competition with immobilised ligand; 1 µM): 100%
CC(C)(C)c1nc(-c2cccc(NS(=O)(=O)c3c(F)cccc3F)c2F)c(-c2ccnc(N)n2)s1  remaining activity (enzyme activity, inhibitor, radiometric; 1 µM): 14%
CNC(=O)c1cc2c(Oc3ccc(NC(=O)C4(C(=O)Nc5ccc(F)cc5)CC4)cc3)ccnc2cc1OC  inhibition (enzyme activity, inhibitor, radiometric; 1 µM): 104%
CNC(=O)c1cc(Oc2ccc(NC(=O)Nc3ccc(Cl)c(C(F)(F)F)c3)cc2)ccn1  inhibition (enzyme activity, inhibitor; 0.3 µM): 108%
CS(=O)(=O)N1CCCC(NC(=O)[C@H](CCC2CCCCC2)NC(=O)c2ccc(CNC(=O)c3cnc4ccccn34)cc2)C1 (stereo partly drawn)  remaining binding (cell-free assay, competition with immobilised ligand; 0.1 µM): 0%
Cc1cc(NC(=O)c2cccc3cc(-c4cccc5[nH]nc(N)c45)ccc23)ccc1F  activity vs control (enzyme activity, inhibitor; 0.1 µM): 60%
Cc1c[nH]c2nccc(Oc3c(F)cc(Nc4cc(Cl)nc(N)n4)cc3F)c12  remaining binding (cell-free assay, competition with immobilised ligand; 0.1 µM): 57%
Cc1[nH]c(/C=C2\C(=O)Nc3ccc(F)cc32)c(C)c1C(=O)N[C@H]1CCN(C(=O)N(C)C)C1  remaining activity (enzyme activity, inhibitor; 1 µM): 107%
COc1cc(Cl)c(C(=O)N[C@@H](CN[C@H]2CC[C@@H](N)CC2)Cc2ccc(C#N)cc2)cc1-c1ccc(CN[C@H](C)c2ccc(C)cc2)o1  remaining activity (enzyme activity, inhibitor; 1 µM): 104%
FC(F)(F)c1ccc2c(c1)nc(-c1cccnc1)n2C1CC1  remaining binding (cell-free assay, competition with immobilised ligand; 1 µM): 100%
CCN(CC)CCNC(=O)c1c(C)[nH]c(/C=C2\C(=O)Nc3ccc(F)cc32)c1C  inhibition (enzyme activity, inhibitor; 10 µM): 31%
Cc1noc([C@H]2C[C@@H](c3ccc(C(F)(F)F)cc3)CN(C(=O)N3CCS(=O)(=O)C3)C2)n1  remaining binding (cell-free assay, competition with immobilised ligand; 1 µM): 74%
CCN(CC)CCNC(=O)c1c(C)[nH]c(/C=C2\C(=O)Nc3ccc(F)cc32)c1C  remaining activity (enzyme activity, inhibitor; 1 µM): 103%
Cc1ccc(NC(=O)c2ccc(C)c(C(F)(F)F)c2)cc1C#Cc1nn(C2CCC(O)CC2)c2ncnc(N)c12 (stereo not drawn)  remaining signal (cell-free assay; 10 µM): 16%
